ChEMBL document CHEMBL2417396 (J Nat Prod, 2013)
Active and inactive are the calls of the source. No cut-off for these calls is given here.

Tests used:
[1] = tested on: DU-145; assay: Cytotoxicity against human DU145 cells by SRB assay; assay type: functional
Method in brief: (§1)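 Cell lines obtained from ATCC and kept in recommended media containing gentamicin and amphotericin B. Growth inhibition was measured by the NCI standard sulforhodamine B assay. GI50 is the drug concentration calculated to halve net protein increase relative to untreated cells. Values are averages of at least three separate experiments, each run in triplicate.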

[2] = tested on: SK-OV-3; assay: Cytotoxicity against human SKOV3 cells by SRB assay; assay type: functional; method in brief: as §1
[3] = tested on: NCI-H460; assay: Cytotoxicity against human NCI-H460 cells by SRB assay; assay type: functional; method in brief: as §1
[4] = molecular target: T1, Tubulin (Homo sapiens) (UniProt P68371+Q9H4B7+P0DPH7+P68366+Q13509+Q71U36+P04350+Q3ZCM7+P07437+P68363+Q9BQE3+Q6PEY2+Q13885+Q9BVA1+Q9BUF5); assay: Displacement of [3H]colchicine from tubulin (unknown origin) at 50 uM; assay type: protein-complex assay
Method in brief: (§2)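 Colchicine binding assay with 1 μM tubulin and 5.0 μM [3H]colchicine. Inhibitor tested at 50, 5 and/or 1 μM.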

[5] = Inhibition of bovine brain tubulin polymerization after 20 mins; design: species or system Bos taurus
Method in brief: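 Purified bovine brain tubulin, 10 μM (1.0 mg/mL), preincubated with a concentration series in glutamate buffer at 30 °C, then cooled to 0 °C. GTP added, then warmed to 30 °C to start assembly. Turbidity read at 350 nm, with disassembly checked by cooling.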

[6] = tested on: Mus musculus; assay: Vascular disrupting activity in human PC3 cells xenografted SCID mouse assessed as decrease of blood flow in tumor at 350 mg/kg, ip after 80 mins by bioluminescence imaging analysis; assay type: functional, organism-based; design: dose 350 mg/kg; settings: PC-3
[7] = molecular target: T1, Tubulin (Homo sapiens); assay: Displacement of [3H]colchicine from tubulin (unknown origin) at 5 uM; assay type: protein-complex assay; method in brief: as §2

Compound: COc1ccc2c(C(=O)c3cc(OC)c(OC)c(OC)c3)c(-c3ccc(OC)c(OP(=O)(O)O)c3)n(C)c2c1
- GI50 [1]: 4670 nM
- GI50 [2]: 8640 nM
- GI50 [3]: 3560 nM
- inhibition [4]: 29%
- IC50 [5]: > 20000 nM

Compound: COc1ccc(/C=C\c2cc(OC)c(OC)c(OC)c2)cc1OP(=O)(O)O [FOSBRETABULIN DISODIUM]
- GI50 [1]: 16 nM
- GI50 [3]: 66 nM

Compound: COc1ccc(/C=C\c2cc(OC)c(OC)c(OC)c2)cc1O [COMBRETASTATIN A4]
- GI50 [1]: 0.54 nM
- GI50 [2]: 0.42 nM
- GI50 [3]: 2.8 nM

Compound: COc1ccc2c(C(=O)c3cc(OC)c(OC)c(OC)c3)c(-c3ccc(OC)c(O)c3)n(C)c2c1
- GI50 [1]: 2680 nM
- GI50 [2]: 2050 nM
- GI50 [3]: 4140 nM
- inhibition [4]: 34%
- IC50 [5]: > 20000 nM

Compound: COc1ccc2c(C(=O)c3cc(OC)c(OC)c(OC)c3)c(-c3ccc(OC)c(OP(=O)(O)O)c3)[nH]c2c1
- GI50 [1]: 29.7 nM
- GI50 [2]: 22.3 nM
- Activity [6]: Active
- GI50 [3]: 31.1 nM
- inhibition [7]: 26%
- IC50 [5]: 4200 nM
